Assay results collected from several papers.
CDK7 with cyclin H: Cyclin-dependent kinase 7, with cyclin H (CDK7, Homo sapiens, UniProt P50613)
MTNR1B: Melatonin receptor type 1B (MTNR1B, Homo sapiens, UniProt P49286)
BAZ1A: Bromodomain adjacent to zinc finger domain protein 1A (BAZ1A, Homo sapiens, UniProt Q9NRL2)

| Compound | target | test | test system | conditions | endpoint | value |
| --- | --- | --- | --- | --- | --- | --- |
| ON=CC1=C(C=Cc2ccccc2)CCC1 | Fibroblast growth factor 23 (Homo sapiens, UniProt Q9GZV9) | thermal stability, DSF |  | 200 µM | ΔTm | 16.5 °C |
| C=C1CC[C@@H]2[C@](C)(CO)[C@H](O)CC[C@@]2(C)[C@@H]1C/C=C1/C(=O)OC[C@H]1O | CDK7 with cyclin H | enzyme activity, inhibitor, ADP detection |  | 10 µM | inhibition | 34.6% |
| c1ccc(-c2nc(NCC(c3ccccc3)c3ccccc3)c3ccccc3n2)cc1 | Sodium-dependent dopamine transporter (Slc6a3, Rattus norvegicus, UniProt P23977) | transporter uptake, inhibitor, radiometric |  | 12.8 µM | remaining activity | 30% |
| O=c1cc(CO)occ1O | CDK7 with cyclin H | enzyme activity, inhibitor, ADP detection |  | 10 µM | inhibition | 21.3% |
| COc1cc2c(CCNC(C)=O)c[nH]c2cc1I | MTNR1B | β-arrestin recruitment, agonist | MT2 | 90 min | Emax | 101% |
| CC/C(=C(/CC)c1ccc(O)cc1)c1ccc(O)cc1 | CDK7 with cyclin H | enzyme activity, inhibitor, ADP detection |  | 10 µM | inhibition | 14.7% |
| COCC(CNC(C)=O)c1cccc2ccc(OC)cc12 (stereo not shown) | MTNR1B | cAMP, agonist, TR-FRET | CHO-K1 | 20 min | Emax | 67% |
| C[S+]([O-])c1ccc(-c2nc(-c3ccncc3)c(-c3ccc(F)cc3)[nH]2)cc1 (stereo not shown) | BAZ1A | thermal stability, DSF |  | 10 µM | ΔTm | 1.03 °C |
| COc1ccc2ncn(CCNC(C)=O)c2c1 | MTNR1B | GTPγS binding, agonist, radiometric |  | cell membranes | Emax | 89% |
| CN(C)C1CCN(CC#Cc2nn(C3CCCC3)c3nc(NCc4ccccc4)ncc23)C1 (stereo not shown) | Death-associated protein kinase 1 (DAPK1, Homo sapiens, UniProt P53355) | enzyme activity, inhibitor, FRET |  | 10 µM | inhibition | 7% |
| Oc1ccc(-c2nc(-c3ccncc3)c(-c3ccc(F)cc3)[nH]2)cc1 | BAZ1A | thermal stability, DSF |  | 10 µM | ΔTm | 0.34 °C |
| C[C@@H]1C(=O)O[C@H]2C[C@@]34[C@H]5C[C@@H](C(C)(C)C)[C@]36[C@@H](OC(=O)[C@@H]6O)O[C@@]4(C(=O)O5)[C@]21O | CDK7 with cyclin H | enzyme activity, inhibitor, ADP detection |  | 10 µM | inhibition | 35.3% |
| CCc1ccc2scc(CCNC(C)=O)c2c1 | MTNR1B | β-arrestin recruitment, agonist | MT2 | 90 min | Emax | 75% |
